Laboratory results reported in ChEMBL document CHEMBL1944532, “Synthesis and evaluation of anticancer activity of some novel 6-aryl-2-(p-sulfamylphenyl)-pyridazin-3(2H)-ones” (Eur J Med Chem, 2012).

Legend:
Type in all cases: functional
SR = experiment: Cytotoxicity against human SR cells after 48 hrs by SRB assay
Method in brief: (§1)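 NCI 60-cell-line five-dose screen. Cells were grown in 1640 medium with 5% fetal calf serum and 2 mM L-glutamine, with inoculum density set by cell line, and pre-incubated 24 h. Compound in DMSO was added at 10^-4 to 10^-8 M (10-fold steps) with 48 h continuous exposure. Growth was read by SRB protein assay, and GI50, TGI and LC50 were derived from dose-response.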

TK-10 = experiment: Cytotoxicity against human TK10 cells assessed as cell growth at 10 uM after 48 hrs by SRB assay; conditions: TK-10, 48 h, read-out: Activity
Method in brief: (§2)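 NCI primary one-dose screen at 10^-5 M against the full panel of about 60 human tumour cell lines, run to the NCI Drug Evaluation Branch protocol.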

HCC 2998 = experiment: Cytotoxicity against human HCC2998 cells assessed as cell growth at 10 uM after 48 hrs by SRB assay; conditions: HCC 2998, 48 h, read-out: Activity
Method in brief: (§3)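 NCI primary single-dose screen at 10^-5 M against the ~60 human tumour cell line panel. Cells grown in RPMI-1640 with 5% fetal calf serum and 2 mM L-glutamine and pre-incubated 24 h before compound addition. Compound added from DMSO solution with 48 h exposure. Growth read by sulforhodamine B protein staining.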

EKVX = experiment: Cytotoxicity against human EKVX cells after 48 hrs by SRB assay
Method in brief: (§4)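 NCI ~60-line panel in RPMI-1640 with 5% fetal calf serum and 2 mM L-glutamine, pre-incubated 24 h. Compound in DMSO tested at five 10-fold concentrations (10^-4 to 10^-8 M) with 48 h continuous exposure. Growth measured by sulforhodamine B protein assay. GI50 (50% net growth inhibition), TGI (total inhibition) and LC50 (50% net cell death) derived from dose-response.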

LOX IMVI [1] = experiment: Cytotoxicity against human LOXIMVI cells after 48 hrs by SRB assay
Method in brief: (§5)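 NCI five-dose screen on the ~60-line human tumor panel. Cells grown in RPMI-1640 with 5% fetal calf serum and 2 mM L-glutamine, seeded at line-dependent density and preincubated 24 h. Compound added from DMSO at 10-fold dilutions from 10^-4 to 10^-8 M, continuous exposure 48 h. Growth read by sulforhodamine B protein stain. GI50, TGI and LC50 derived per line.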

SF-295 [2] = experiment: Cytotoxicity against human SF295 cells assessed as cell growth at 10 uM after 48 hrs by SRB assay; conditions: SF-295, 48 h, read-out: Activity
Method in brief: (§6)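 NCI primary single-dose screen at 10^-5 M against the full panel of about 60 human tumor cell lines. Cells were in RPMI-1640 with 5% fetal calf serum and 2 mM L-glutamine and preincubated 24 h. Compound was given in DMSO with 48 h exposure. Growth was estimated by sulforhodamine B protein assay.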

NCI-H522 = experiment: Cytotoxicity against human NCI-H522 cells after 48 hrs by SRB assay; conditions: NCI-H522, 48 h; method in brief: as §5
M14 [3] = experiment: Cytotoxicity against human M14 cells after 48 hrs by SRB assay; conditions: M14, 48 h; method in brief: as §5
SN12C [4] = experiment: Cytotoxicity against human SN12C cells assessed as cell growth at 10 uM after 48 hrs by SRB assay; conditions: read-out: Activity; method in brief: as §2
MDA-MB-231 = experiment: Cytotoxicity against human MDA-MB-231 cells assessed as cell growth at 10 uM after 48 hrs by SRB assay; conditions: MDA-MB-231, 48 h, read-out: Activity; method in brief: as §6
LOX IMVI [5] = experiment: Cytotoxicity against human LOXIMVI cells assessed as cell growth at 10 uM after 48 hrs by SRB assay; conditions: read-out: Activity; method in brief: as §6
Malme-3M = experiment: Cytotoxicity against human MALME-3M cells after 48 hrs by SRB assay; method in brief: as §5
UACC-62 = experiment: Cytotoxicity against human UACC62 cells assessed as cell growth at 10 uM after 48 hrs by SRB assay; conditions: UACC-62, 48 h, read-out: Activity; method in brief: as §2
COLO 205 = experiment: Cytotoxicity against human COLO205 cells assessed as cell growth at 10 uM after 48 hrs by SRB assay; conditions: COLO 205, 48 h, read-out: Activity; method in brief: as §3
M14 [6] = experiment: Cytotoxicity against human M14 cells assessed as cell growth at 10 uM after 48 hrs by SRB assay; conditions: M14, 48 h, read-out: Activity; method in brief: as §6
HCT-116 [7] = experiment: Cytotoxicity against human HCT116 cells after 48 hrs by SRB assay; conditions: HCT-116, 48 h; method in brief: as §4
HCT-116 [8] = experiment: Cytotoxicity against human HCT116 cells assessed as cell growth at 10 uM after 48 hrs by SRB assay; conditions: HCT-116, 48 h, read-out: Activity; method in brief: as §3
HT-29 = experiment: Cytotoxicity against human HT-29 cells after 48 hrs by SRB assay; conditions: HT-29, 48 h; method in brief: as §4
KM12 = experiment: Cytotoxicity against human KM12 cells after 48 hrs by SRB assay; conditions: KM12, 48 h; method in brief: as §5
SF-295 [9] = experiment: Cytotoxicity against human SF295 cells after 48 hrs by SRB assay; conditions: SF-295, 48 h; method in brief: as §5
SN12C [10] = experiment: Cytotoxicity against human SN12C cells after 48 hrs by SRB assay; method in brief: as §1
SK-OV-3 = experiment: Cytotoxicity against human SKOV3 cells assessed as cell growth at 10 uM after 48 hrs by SRB assay; conditions: SK-OV-3, 48 h, read-out: Activity; method in brief: as §2
IGROV-1 = experiment: Cytotoxicity against human IGROV1 cells assessed as cell growth at 10 uM after 48 hrs by SRB assay; conditions: IGROV-1, 48 h, read-out: Activity; method in brief: as §3
MDA-MB-468 = experiment: Cytotoxicity against human MDA-MB-468 cells after 48 hrs by SRB assay; conditions: MDA-MB-468, 48 h; method in brief: as §5
SF-268 = experiment: Cytotoxicity against human SF268 cells assessed as cell growth at 10 uM after 48 hrs by SRB assay; conditions: SF-268, 48 h, read-out: Activity; method in brief: as §6

CCc1ccc(-c2ccc(=O)n(-c3ccc(S(N)(=O)=O)cc3)n2)cc1
LC50 (SR): > 100 µM | GI50 (SR; read-out: GI50): 0.0887 µM | GI50 (SR; read-out: pGI50 (converted)): 0.0891 µM | TGI (SR; read-out: pTGI (converted)): 0.49 µM | growth at 10 µM (TK-10): 76.8% | growth at 10 µM (HCC 2998): 53.9% | LC50 (50% net cell death) (EKVX): > 100 µM | GI50 (EKVX; read-out: GI50): 2.79 µM | GI50 (EKVX; read-out: pGI50 (converted)): 2.82 µM | TGI (EKVX; read-out: pTGI): > 100 µM | LC50 (LOX IMVI [1]): > 100 µM | GI50 (LOX IMVI [1]; read-out: GI50): 5.27 µM | GI50 (LOX IMVI [1]; read-out: pGI50 (converted)): 5.25 µM | TGI (LOX IMVI [1]; read-out: pTGI): > 100 µM | growth at 10 µM (SF-295 [2]): 18.4% | LC50 (NCI-H522): > 100 µM | GI50 (NCI-H522; read-out: GI50): 0.0966 µM | GI50 (NCI-H522; read-out: pGI50 (converted)): 0.0955 µM | TGI (NCI-H522; read-out: pTGI (converted)): 0.631 µM | LC50 (M14 [3]): > 100 µM | GI50 (M14 [3]; read-out: GI50): 0.335 µM | GI50 (M14 [3]; read-out: pGI50 (converted)): 0.339 µM | TGI (M14 [3]; read-out: pTGI (converted)): 4.9 µM | growth at 10 µM (SN12C [4]): 58.4% | growth at 10 µM (MDA-MB-231): 66.8% | growth at 10 µM (LOX IMVI [5]): 55.1% | LC50 (Malme-3M): 75.9 µM | GI50 (Malme-3M; read-out: GI50): 0.188 µM | GI50 (Malme-3M; read-out: pGI50 (converted)): 0.186 µM | TGI (Malme-3M; read-out: pTGI (converted)): 16.2 µM | growth at 10 µM (UACC-62): 38.5% | growth at 10 µM (COLO 205): 26% | growth at 10 µM (M14 [6]): 17.7% | LC50 (concentration causing 50% net cell death) (HCT-116 [7]): > 100 µM | GI50 (HCT-116 [7]; read-out: GI50): 0.535 µM | GI50 (HCT-116 [7]; read-out: pGI50 (converted)): 0.537 µM | TGI (HCT-116 [7]; read-out: pTGI (converted)): 19.1 µM | growth at 10 µM (HCT-116 [8]): 16.8% | LC50 (HT-29): > 100 µM | GI50 (HT-29; read-out: GI50): 0.436 µM | GI50 (HT-29; read-out: pGI50 (converted)): 0.437 µM | TGI (HT-29; read-out: pTGI): > 100 µM | LC50 (50% lethal concentration) (KM12): > 100 µM | GI50 (KM12; read-out: GI50): 0.486 µM | GI50 (KM12; read-out: pGI50 (converted)): 0.49 µM | TGI (KM12; read-out: pTGI): > 100 µM | LC50 (SF-295 [9]): 75.9 µM | GI50 (SF-295 [9]; read-out: GI50): 0.554 µM | GI50 (SF-295 [9]; read-out: pGI50 (converted)): 0.55 µM | TGI (SF-295 [9]; read-out: pTGI (converted)): 17.4 µM | LC50 (SN12C [10]): > 100 µM | GI50 (SN12C [10]; read-out: GI50): 5.84 µM | GI50 (SN12C [10]; read-out: pGI50 (converted)): 5.89 µM | TGI (SN12C [10]; read-out: pTGI): > 100 µM | growth at 10 µM (SK-OV-3): 49.5% | growth at 10 µM (IGROV-1): -5.72% | LC50 (MDA-MB-468): > 100 µM | GI50 (MDA-MB-468; read-out: GI50): 3.18 µM | GI50 (MDA-MB-468; read-out: pGI50 (converted)): 3.16 µM | TGI (MDA-MB-468; read-out: pTGI): > 100 µM | growth at 10 µM (SF-268): 42%
